# Reference: PubChem BioAssay
# The source made the active and inactive calls.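 How the source made its calls, unless noted: active means viability loss from added drug above about 55%, and viability with drug at most 40%, in both replicates (limit read from the data, passing the limit was not always enough); inconclusive means both conditions met in only one replicate; inactive means neither replicate meets both conditions.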
# Legend:
# [1] = reducers of endogenous Her2 protein level, primary screen, SKBR3 breast tumor cells, AlphaScreen, ATP viability (AID 461;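 active means Her2 level under about 52% in both replicate screens, with viability over 70% of control, limit read from the data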;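 on Her2 level: lower value means less Her2 protein in the cells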;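 on viability: percent of carrier control wells set as 100% viability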); details: 18-24 h, measured here: SKBR3 viability, ATP luminescence, at 10 µM
# [2] = biological target: Receptor tyrosine-protein kinase erbB-2 (Homo sapiens) (UniProt P04626); test: as above; details: 18-24 h, at 10 µM, stronger effect = lower value
# Chain of Receptor tyrosine-protein kinase erbB-2 (Homo sapiens) (P04626 whole entry, looked up): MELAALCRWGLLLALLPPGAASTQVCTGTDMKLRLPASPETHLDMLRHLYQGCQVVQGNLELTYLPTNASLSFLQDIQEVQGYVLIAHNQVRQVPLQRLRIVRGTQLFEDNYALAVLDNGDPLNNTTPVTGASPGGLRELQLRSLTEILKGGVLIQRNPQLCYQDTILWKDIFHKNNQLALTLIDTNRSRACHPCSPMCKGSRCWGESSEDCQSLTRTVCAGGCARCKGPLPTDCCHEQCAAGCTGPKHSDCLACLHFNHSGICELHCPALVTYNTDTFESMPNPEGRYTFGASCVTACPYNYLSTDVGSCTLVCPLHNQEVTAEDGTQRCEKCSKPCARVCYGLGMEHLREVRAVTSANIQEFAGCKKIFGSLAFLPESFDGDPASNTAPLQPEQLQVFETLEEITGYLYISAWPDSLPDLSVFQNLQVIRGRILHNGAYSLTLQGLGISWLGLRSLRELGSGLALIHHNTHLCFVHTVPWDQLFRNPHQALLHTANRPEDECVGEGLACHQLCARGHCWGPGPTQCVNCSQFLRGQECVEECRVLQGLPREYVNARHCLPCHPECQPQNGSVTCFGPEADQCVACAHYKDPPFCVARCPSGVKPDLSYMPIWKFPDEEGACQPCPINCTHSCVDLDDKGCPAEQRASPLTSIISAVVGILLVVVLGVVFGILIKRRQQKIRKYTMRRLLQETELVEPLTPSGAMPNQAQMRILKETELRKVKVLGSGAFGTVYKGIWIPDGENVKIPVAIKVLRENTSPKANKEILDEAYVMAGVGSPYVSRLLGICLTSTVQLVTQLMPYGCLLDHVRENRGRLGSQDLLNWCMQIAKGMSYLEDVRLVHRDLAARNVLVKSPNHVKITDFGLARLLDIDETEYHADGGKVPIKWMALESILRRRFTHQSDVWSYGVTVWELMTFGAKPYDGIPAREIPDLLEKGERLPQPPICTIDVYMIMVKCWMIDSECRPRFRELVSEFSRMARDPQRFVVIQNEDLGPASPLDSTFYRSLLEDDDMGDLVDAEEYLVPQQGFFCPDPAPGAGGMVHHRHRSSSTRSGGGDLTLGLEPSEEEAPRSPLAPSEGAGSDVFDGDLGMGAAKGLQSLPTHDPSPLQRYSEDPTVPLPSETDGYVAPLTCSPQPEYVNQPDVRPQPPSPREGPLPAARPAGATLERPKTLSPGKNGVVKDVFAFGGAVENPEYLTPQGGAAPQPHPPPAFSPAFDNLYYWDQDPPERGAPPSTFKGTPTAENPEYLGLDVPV
# [3] = SK-BR-3 cell growth inhibitors, pilot screen, 24 h, human (AID 572;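 active means viability at or below 10% of carrier control in both of two separate runs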;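 further: compound exposure lasted between 18 and 24 h rather than exactly 24 h; 100% = carrier-treated control wells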); details: SK-BR-3 viability, CellTiter-Glo luminescence, at 10 µM, stronger effect = lower value
# [4] = HUVEC growth inhibition – cell-based, human, primary screen (AID 575;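 active means viability at or below 30% in both replicate assays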;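 further: 100% = median of untreated cell wells with 0.1% DMSO on each plate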); details: HUVEC proliferation, CellTiter-Glo luminescence, 72 h; at 10 µM; stronger effect = lower value
# Outline: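 material = primary HUVEC, no more than 12 passages | input = 1250 cells per well | controls = vehicle and MePR control wells | measured by = CTG luminescence | times = 72 h compound incubation | format = collagen-coated 384-well format | read-out = % viability vs DMSO wells | doses = single 10 µM dose, 0.1% DMSO, from 5x medium stock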
# [5] = growth inhibitors of H69AR lung tumor, primary screen, human, duplicate replicates (AID 580;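 active means viability at or under a set limit in both replicates, limit being median viability minus 3 SD, cut at about 48% in these data, passing the limit was not always enough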;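 further: 100% = mean luminescence of untreated wells and 0% = no signal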); details: H69AR lung tumor cells viability, ATP luminescence, 72 h; at 10 µM; stronger effect = lower value
# [6] = reversal of MRP1-mediated doxorubicin resistance, pilot screen, H69AR cells, doxorubicin co-treatment (AID 601); details: CellTiter-Glo, 72 h, at 10 µM; for differential viability (reversal): stronger effect = higher value
# [7] = 384-well plate pilot, post-Golgi transport modulator project, inhibition of yeast transport mutant growth (AID 636; in the data active means inhibition above about 31%); details: absorbance 615 nm, about 18 h, stronger effect = higher value
# [8] = growth suppression of yeast trafficking mutant, preliminary HTS, modulators of trafficking downstream of Golgi apparatus project, 1536-format plate, OD 615 nm (AID 637; in the data active means inhibition above about 30%); details: yeast transport mutant growth, absorbance 615 nm, 18 h; stronger effect = higher value
# [9] = H69AR cells + 2 uM doxorubicin, measured here: viability with 2 uM doxorubicin, stronger effect = lower value
# [10] = H69AR cells, compound alone cytotoxicity
Compound,viability [1],Her2 level [2],viability [3],viability [4],viability [5],differential viability (reversal) ([6]; H69AR cells + 2 uM doxorubicin),"viability [6, 9]","viability [6, 10]",inhibition [7],inhibition [8]
CCOC(=O)C1CCN(C(=O)CSc2cc(=O)n(CC)c3ccccc23)CC1,85%,99.5% (inactive),85% (inactive),84% (inactive),92.4% (inactive),10.4% (inactive),82%,92.4%,-0.39% (inactive),-5.09% (inactive)
Cn1cccc1Cc1nnc(SCC(=O)Nc2ccc(F)cc2F)n1-c1ccc(F)cc1,84%,90.5% (inactive),84% (inactive),81.6% (inactive),94.8% (inactive),1.3% (inactive),93.5%,94.8%,-1.03% (inactive),-3.5% (inactive)
O=C1OC2(c3ccccc3)C3CCCC2C13,100%,120% (inactive),100% (inactive),97.3% (inactive),100% (inactive),7.76% (inactive),92.4%,100%,-6.44% (inactive),5.87% (inactive)
COc1ccc2cc(C#N)c(NC(C)C)nc2c1,90.5%,63% (inactive),90.5% (inactive),90.8% (inactive),75.4% (inactive),-6.05% (inactive),81.4%,75.4%,-2.76% (inactive),2.91% (inactive)
CCOC(=O)c1oc2ccccc2c1CSc1nnnn1-c1ccc(OC)cc1,82.5%,69% (inactive),82.5% (inactive),77.4% (inactive),75% (inactive),1.07% (inactive),73.9%,75%,-4.8% (inactive),0.16% (inactive)
Cc1cccc(C)c1NC(=O)N1CCN(C2CCCCC2)CC1,111%,92.5% (inactive),111% (inactive),109% (inactive),104% (inactive),12.6% (inactive),91.6%,104%,-8.03% (inactive),-2.55% (inactive)
COC(=O)C1=C(C)NC(=O)C1(NC(=O)CN1CCCC1=O)C(F)(F)F (stereo not given),116%,91% (inactive),116% (inactive),105% (inactive),101% (inactive),3.15% (inactive),98.3%,101%,-4.34% (inactive),-6.03% (inactive)
CC(C)Cn1c(=O)c(C2=NS(=O)(=O)c3ccccc3N2)c(O)c2ccccc21,118%,86.5% (inactive),118% (inactive),97% (inactive),98.1% (inactive),-0.935% (inactive),99%,98.1%,-2.21% (inactive),1.8% (inactive)
CC(C)CNS(=O)(=O)c1ccc(OCC(=O)Nc2ccc3c(c2)OCO3)c(Cl)c1,89.5%,66% (inactive),89.5% (inactive),58.6% (inactive),66.7% (inactive),-2.31% (inactive),69%,66.7%,-5.39% (inactive),-0.67% (inactive)
CC(=O)NCCOc1cccc(OCCNC(C)=O)c1,94.5%,122% (inactive),94.5% (inactive),103% (inactive),86.3% (inactive),-5.34% (inactive),91.7%,86.3%,2.67% (inactive),-3.17% (inactive)
CN(C)/C=C1\N=C(c2ccc3c(c2)OCO3)OC1=O,91%,94.5% (inactive),91% (inactive),94.4% (inactive),98.1% (inactive),21.1% (inactive),76.9%,98.1%,-1.56% (inactive),-4.5% (inactive)
CC(C)[C@H](NC(=O)OC(C)(C)C)c1nnc(SCC(=O)Nc2ccc(Br)cc2)o1,96.5%,108% (inactive),96.5% (inactive),87.5% (inactive),93.9% (inactive),5.79% (inactive),88.1%,93.9%,-1.17% (inactive),-14% (inactive)
Cc1cc2n(n1)C(c1ccccc1)Nc1ccccc1-2 (stereo not given),97%,104% (inactive),97% (inactive),77.1% (inactive),90.7% (inactive),1.64% (inactive),89.1%,90.7%,-6% (inactive),-6.13% (inactive)
CCOC(=O)C1C2C=CC3(CN(c4cccc(Cl)c4)C(=O)C13)O2 (stereo not given),86%,80% (inactive),86% (inactive),91.2% (inactive),97.5% (inactive),1.17% (inactive),96.3%,97.5%,-4.4% (inactive),0.17% (inactive)
COc1ccccc1N1CCN(C(=O)CCNS(=O)(=O)c2ccc3c(c2)CCC(=O)N3)CC1,89%,81.5% (inactive),89% (inactive),106% (inactive),89.8% (inactive),-0.605% (inactive),90.4%,89.8%,-4.53% (inactive),2.62% (inactive)
CC(=O)N(C(C)=O)c1c(C#N)c(C)n(-c2ccccc2)c1C(=O)c1ccccc1,86.5%,88% (inactive),86.5% (inactive),78.4% (inactive),77.9% (inactive),-9.1% (inactive),87%,77.9%,-2.53% (inactive),-2.58% (inactive)
COC(=O)[C@@H](NC(=O)NCc1ccccc1Cl)C(C)C,95%,123% (inactive),95% (inactive),84.9% (inactive),94.4% (inactive),-1.47% (inactive),95.9%,94.4%,-1.17% (inactive),-9.5% (inactive)
Cc1nnc2n(-c3ccccc3)c(=O)c3c4c(sc3n12)CCCC4,79.5%,115% (inactive),79.5% (inactive),96.2% (inactive),85.6% (inactive),33.2% (inactive),52.4%,85.6%,-7.47% (inactive),0.33% (inactive)
Cc1nc2c3cnn(-c4ccccc4)c3ncn2n1,104%,86% (inactive),104% (inactive),79.6% (inactive),96.7% (inactive),14.2% (inactive),82.5%,96.7%,-3.87% (inactive),1.64% (inactive)
CCCOC(=O)CSc1nc(N)c(C#N)c(CC)c1C#N,99.5%,116% (inactive),99.5% (inactive),105% (inactive),94.6% (inactive),0.73% (inactive),93.9%,94.6%,2% (inactive),0.16% (inactive)
COc1cccc(CNC(=O)C2CCN(C(=O)N(C)C)CC2)c1,97.5%,118% (inactive),97.5% (inactive),90% (inactive),92.2% (inactive),0.06% (inactive),92.2%,92.2%,-0.64% (inactive),11.8% (inactive)
O=C(CSc1ncnc2ccccc12)NCCCO,104%,80% (inactive),104% (inactive),103% (inactive),103% (inactive),12.2% (inactive),91.1%,103%,-0.65% (inactive),4.92% (inactive)
O=C(Cn1cccc1C(=O)c1ccccc1)NCCN1CCOCC1,98%,89.5% (inactive),98% (inactive),111% (inactive),90% (inactive),2.57% (inactive),87.4%,90%,-0.79% (inactive),0.97% (inactive)
CCC(C)NC(=O)c1cc(-c2ccc(OC)cc2)on1 (stereo not given),106%,94% (inactive),106% (inactive),118% (inactive),89.8% (inactive),0.48% (inactive),89.3%,89.8%,-8.24% (inactive),1.33% (inactive)
CC(=O)C1=C(O)C(=O)N(c2ccc(C(=O)O)cc2)C1c1ccccc1 (stereo not given),107%,89% (inactive),107% (inactive),117% (inactive),102% (inactive),5.88% (inactive),95.7%,102%,-0.66% (inactive),1.8% (inactive)
O=C(Nc1ccccc1)N1C(=O)C2(OCCO2)c2ccccc21,114%,118% (inactive),114% (inactive),100% (inactive),87% (inactive),-11.8% (inactive),98.8%,87%,-0.79% (inactive),1.64% (inactive)
Cc1ccc(C)n1NC(=O)c1ccco1,90%,90% (inactive),90% (inactive),87.2% (inactive),94.8% (inactive),-9.64% (inactive),104%,94.8%,-2.76% (inactive),-3.39% (inactive)
CCOC(=O)N1CCN(C(=O)CSc2cc(C)nc3c(-c4ccccc4OC)c(C)nn23)CC1,79.5%,90% (inactive),79.5% (inactive),94% (inactive),73.3% (inactive),48.5% (inactive),24.8%,73.3%,-0.26% (inactive),-1.43% (inactive)
Cc1cccc(CCNC(=O)CCc2nc(-c3ccccc3F)no2)c1,91.5%,104% (inactive),91.5% (inactive),89.1% (inactive),93.5% (inactive),9.82% (inactive),83.7%,93.5%,-2.37% (inactive),-5% (inactive)
